In ChEMBL document CHEMBL4118207, “Docking Screens for Dual Inhibitors of Disparate Drug Targets for Parkinson's Disease” (J Med Chem, 2018):
Activity calls are given as the source filed them. The calls are words filed in the database; no cut-off is given here.

Experiments:
[1] = biological target: T1, Adenosine receptor A2a (Homo sapiens, UniProt P29274); experiment: Displacement of [3H]ZM241385 from A2A receptor in human HeLa cell membranes at 10 uM after 30 mins by beta-scintillation counting method
T1 sequence (P29274 whole entry): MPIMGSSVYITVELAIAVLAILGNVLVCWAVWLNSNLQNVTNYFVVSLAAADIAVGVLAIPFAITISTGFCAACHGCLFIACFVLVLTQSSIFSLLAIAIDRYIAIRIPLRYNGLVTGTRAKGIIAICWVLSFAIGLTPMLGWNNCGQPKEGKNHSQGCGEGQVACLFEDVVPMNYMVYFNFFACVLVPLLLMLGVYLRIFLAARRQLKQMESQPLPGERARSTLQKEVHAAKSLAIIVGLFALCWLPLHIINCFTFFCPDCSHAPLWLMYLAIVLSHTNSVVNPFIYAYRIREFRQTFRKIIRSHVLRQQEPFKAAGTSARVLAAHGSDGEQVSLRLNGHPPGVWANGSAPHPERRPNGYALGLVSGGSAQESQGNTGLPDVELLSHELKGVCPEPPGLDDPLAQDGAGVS

[2] = biological target: T2, Amine oxidase [flavin-containing] B (Homo sapiens, UniProt P27338); experiment: Inhibition of recombinant human MAO-B expressed in baculovirus infected BTI insect cells at 10 uM using tyramine as substrate preincubated for 30 mins followed by substrate addition measured after 60 mins by amplex red reagent based fluorescence assay; conditions: 1 h
T2 sequence (P27338 whole entry): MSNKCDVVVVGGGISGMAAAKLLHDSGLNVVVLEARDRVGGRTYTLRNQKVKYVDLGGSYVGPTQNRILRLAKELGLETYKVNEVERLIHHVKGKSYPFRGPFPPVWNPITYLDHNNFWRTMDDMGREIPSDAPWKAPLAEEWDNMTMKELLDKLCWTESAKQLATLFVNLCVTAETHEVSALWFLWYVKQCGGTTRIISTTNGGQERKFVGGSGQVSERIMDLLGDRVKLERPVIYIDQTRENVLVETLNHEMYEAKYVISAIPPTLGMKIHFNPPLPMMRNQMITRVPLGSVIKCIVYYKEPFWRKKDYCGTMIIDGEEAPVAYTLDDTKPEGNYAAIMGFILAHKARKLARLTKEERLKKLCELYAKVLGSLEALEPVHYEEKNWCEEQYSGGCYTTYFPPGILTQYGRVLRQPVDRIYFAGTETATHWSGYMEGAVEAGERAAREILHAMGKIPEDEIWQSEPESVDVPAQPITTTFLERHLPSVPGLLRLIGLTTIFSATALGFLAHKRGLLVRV
Summary of the method: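 Human recombinant MAO-B (final 1 U/mL) in 50 mM Tris-HCl pH 7.5, 0.05% CHAPS, 1% DMSO. Compound added from DMSO stock and pre-incubated 30 min at room temperature. Reaction started with tyramine (10 µM in 2-fold mix) and run 60 min at room temperature. HRP (final 0.1 U/mL) plus Amplex Red (final 10 µM) added; resorufin read at ex 535/em 590 nm over 30 min.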

[3] = biological target: T1, Adenosine receptor A2a; experiment: Displacement of [3H]ZM241385 from A2A receptor in human HeLa cell membranes after 30 mins by beta-scintillation counting method
[4] = biological target: T2, Amine oxidase [flavin-containing] B; experiment: Inhibition of recombinant human MAO-B expressed in baculovirus infected BTI insect cells using tyramine as substrate preincubated for 30 mins followed by substrate addition measured after 60 mins by amplex red reagent based fluorescence assay
Summary of the method: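 Recombinant human MAO-B, final 1 U/mL, in 50 mM Tris-HCl pH 7.5 with 0.05% CHAPS and 1% DMSO. Compounds dosed acoustically over 10^-9 to 10^-4 range, preincubated 30 min at room temperature. Interference controlled without enzyme, with added H2O2.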

[5] = test system: SH-SY5Y; experiment: Cytoprotection against 6-OHDA-induced neurotoxicity in human SH-SY5Y cells assessed as reduction in 6-OHDA-induced cell viability decrease at 0.15 uM preincubated for 3 hrs followed by 6-OHDA addition measured after 24 hrs by resazurin dye based assay relative to control; assay type: functional
Summary of the method: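 Human SH-SY5Y cells seeded 2.5 x 10^4/well in phenol-red-free DMEM with 1% FBS and 10 µM retinoic acid for 72 h to differentiate. Compound (0.1% v/v DMSO) pretreatment 3 h, then freshly prepared 20 µM 6-OHDA in saline/0.007% ascorbic acid for 24 h. Resazurin (0.02 mg/mL final) added for 2 h as the viability read-out.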

[6] = biological target: T2, Amine oxidase [flavin-containing] B; experiment: Inhibition of recombinant human MAO-B expressed in baculovirus infected BTI insect cells at 30 uM using tyramine as substrate preincubated for 30 mins followed by substrate addition measured after 60 mins by amplex red reagent based fluorescence assay relative to control; conditions: 1 h
[7] = biological target: T1, Adenosine receptor A2a; experiment: Displacement of [3H]ZM241385 from A2A receptor in human HeLa cell membranes at 30 uM after 30 mins by beta-scintillation counting method relative to control
[8] = biological target: T1, Adenosine receptor A2a; experiment: Antagonist activity at human A2A receptor expressed in CHO cells assessed as inhibition of NECA-stimulated cAMP accumulation at 100 nM preincubated for 15 mins followed by NECA addition measured after 15 mins by enzyme immunoassay; assay type: functional, cell-based
Summary of the method: (§1)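 CHO cells stably transfected with human A2A receptor, seeded 10^4 cells/well 24 h before assay. Washed in DMEM/F-12 with 25 mM Hepes pH 7.4, then switched to the same buffer plus 20 µM rolipram. Compound preincubated 15 min at 37 °C, NECA added at several concentrations for 15 min at 37 °C. cAMP measured by enzyme immunoassay.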

[9] = biological target: T1, Adenosine receptor A2a; experiment: Antagonist activity at human A2A receptor expressed in CHO cells assessed as inhibition of NECA-stimulated cAMP accumulation at 1 uM preincubated for 15 mins followed by NECA addition measured after 15 mins by enzyme immunoassay; assay type: functional, cell-based; summary of the method: as §1
[10] = biological target: T2, Amine oxidase [flavin-containing] B; experiment: Inhibition of recombinant human MAO-B expressed in baculovirus infected BTI insect cells using tyramine as substrate preincubated for 30 mins followed by substrate addition measured after 60 mins in presence of Triton X-100 by amplex red reagent based fluorescence assay; conditions: 1 h

SMILES | inhibition [1] | Ki [3] | other results
COc1cccc(CO)c1 | inactive | – | inhibition (INH) [2]: Not Active
Nc1nn(-c2ccccc2)nc1C(=O)NCc1ccccc1 | inactive | 23 nM | –
Nc1nn(-c2ccc(Cl)cc2)nc1C(=O)CCc1ccccc1 | inactive | – | –
Cc1ccccc1COC(=O)c1nn(-c2ccccc2)nc1N | – | 49 nM | IC50 [4]: 500 nM
Cn1c(=O)c2c(nc(/C=C/c3cccc(Cl)c3)n2C)n(C)c1=O | – | – | Activity [5]: 13%
Nc1nn(-c2ccccc2)nc1C(=O)OCc1ccccc1 | – | 31 nM | inhibition at 30 µM [6]: > 70%; IC50 [4]: 380 nM; inhibition [7]: > 60%
Nc1nn(-c2ccccc2Cl)nc1C(=O)CCc1ccccc1 | inactive | 630 nM | –
Cc1ccc(-n2nc(N)c(C(=O)CCc3ccccc3)n2)cc1 | inactive | – | –
Cc1ccc(C(=O)Nc2nc3ccccc3[nH]2)cc1 | inactive | – | –
Nc1nn(-c2ccccc2)nc1C(=O)O | inactive | – | inhibition (INH) [2]: Not Active
Cc1ccc(COC(=O)c2nn(-c3ccccc3)nc2N)cc1 | – | 150 nM | IC50 [4]: 3800 nM; inhibition (INH) [10]: Active
Nc1nn(-c2ccccc2)nc1C(=O)CCc1ccccc1 | inactive | 2000 nM | –
Cc1ccccc1-n1nc(N)c(C(=O)CCc2ccccc2)n1 | inactive | – | –
C[C@@H]1Oc2ccc(Nc3ncnc4c3oc3ccccc34)cc2NC1=O | – | 1200 nM | inhibition at 30 µM [6]: > 70%; IC50 [4]: 1700 nM; inhibition [7]: > 60%

The next lines start with results.

inhibition [1] | Ki [3] | SMILES | other results
inactive | – | Cc1ccc(C(=O)Nc2nc3ccccc3[nH]2)cc1C | –
inactive | – | COc1cccc(C(=O)Nc2nc3ccccc3[nH]2)c1 | –
inactive | – | Cc1ccccc1C(=O)Nc1nc2ccccc2[nH]1 | –
– | 19 nM | COc1cccc(COC(=O)c2nn(-c3ccccc3)nc2N)c1 | inhibition [8]: Active; Activity [5]: 13%; inhibition [7]: > 60%
– | 99 nM | O=C(Nc1nc2cccc(Cl)c2[nH]1)c1ccccc1 | Activity [5]: 14%; inhibition [9]: Active
– | 2700 nM | O=C(Nc1nc2ccccc2[nH]1)c1ccccc1 | inhibition at 30 µM [6]: > 70%; IC50 [4]: 5000 nM; inhibition [7]: > 60%; inhibition (INH) [10]: Active
inactive | 530 nM | COc1cccc2nc(NC(=O)c3ccccc3)[nH]c12 | –
inactive | – | O=C(Nc1nc2ccccc2[nH]1)c1ccccc1O | –
inactive | – | Cc1cccc(C(=O)Nc2nc3ccccc3[nH]2)c1 | –
inactive | – | Cc1ccc2nc(NC(=O)c3ccccc3)[nH]c2c1 | –
inactive | 250 nM | Cc1cccc(-n2nc(N)c(C(=O)CCc3ccccc3)n2)c1 | –
